Apaf-1 act – activators of human Apaf-1 apoptosome, primary screen, biochemical, DEVD-Rh110 fluorescence, uHTS; Apoptotic protease-activating factor 1 (Homo sapiens), O14727; Apaf-1 apoptosome caspase-3 activation; active compounds read low; activity change, negative = activation, % at 20 µM; hit rate 0.31% among 330,000; AID 489031, 2010;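 active = activity change at or below -40% at 20 µM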
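Assay system – biochemical Apaf-1 apoptosome reconstitution · Medium – 20 mM HEPES buffer, pH 7.5, containing CHAPS and BSA · Incubation – 30 min preincubation, 50 min reaction, room temperature · Measured by – Caspase-3-released Rh110 fluorescence, 540 nm emission, 480 nm excitation · Read-out – Caspase-3 cleavage activity downstream of Apaf-1 activation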
Rh110 interf act – Rh110 fluorescence interference by putative Apaf-1 activators, confirmation, artefact control for Apaf-1 activator project, biochemical, 20 µM. AID 504616, 2011. quenched caspase reaction, Ex480/Em540. fluorescence interference (activity change), % at 20 µM, hits read low. shares compounds with Apaf-1 act. 980 tested, under 10 active;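 active = mean activity change at or below -40% when tested at 20 µM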
Apaf-1 act conf – Apaf-1 activators, single-dose retest, confirmation, biochemical, fluorescence, DEVD-Rh110, 20 µM; shares compounds with Apaf-1 act; reconstituted apoptosome caspase-3 activity; active compounds read low; activity change, negative = activation, % at 20 µM; hit rate 5% among 980;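 active = mean activity change at or below -40%, meaning activation of 40% or more, at 20 µM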
Apaf1 act interf – fluorescence interference of Apaf-1 activator hits, dose response, artefact control for Apaf-1 activator project; 55 tested, under 10 active; AID 588592, 2011; EC50, µM; shares compounds with Apaf-1 act; fluorescence interference counterscreen, Apaf-1 activator assay; call rule not given here
Each line names hits and unclear results; the compound was inactive in the other large screens (follow-up assays come after a bar, where shown). These entries were drawn from the full list.

CCOc1ccc(/C=N/OCC(=O)Nc2cc(S(=O)(=O)N3CCOCC3)ccc2OC)cc1	Apaf-1 act -55 | Rh110 interf act inactive | Apaf-1 act conf inactive
CCc1sc(NC(=O)CCC(=O)O)nc1-c1cc2ccccc2oc1=O	Apaf-1 act -223 | Rh110 interf act inactive | Apaf-1 act conf inactive
C=CCNC(=O)C1(S(=O)(=O)c2ccccc2)CC=CC1	Apaf-1 act -384 | Rh110 interf act inactive | Apaf-1 act conf inactive
OC(CNCC1CCCO1)Cn1c2ccc(Cl)cc2c2cc(Cl)ccc21 (stereo not drawn)	none
S=C(Nc1ccc2nsnc2c1)N1CCCCCC1	none
CCOC(=O)c1ccc(NC(=S)NC(=O)c2nn(CC)cc2Br)cc1	Apaf-1 act -51.0 | Rh110 interf act inactive | Apaf-1 act conf inactive
CC1=NN(c2ccccc2)C(=O)/C1=C/c1cc2cc(C)ccc2nc1N1CCCCC1	none
Cc1cc(C(=O)OCC(=O)Nc2ccccc2C#N)c(C)o1	Apaf-1 act -45 | Rh110 interf act inactive | Apaf-1 act conf inactive
CC(=O)Nc1ccc(S(=O)(=O)Nc2nc3ccccc3nc2Nc2ccc(C(=O)O)c(O)c2)cc1	none
COc1cc([N+](=O)[O-])ccc1NC(=O)CN1CCc2cc(OC)c(OC)cc2C1	none
Nc1ccc(Oc2ncccn2)cc1	none
COc1cccc(CN(C)C(=O)c2cc(S(=O)(=O)N3CCCCCC3)ccc2OC)c1	none
COCCNc1nc(C)cc(-c2cc(C(=O)Nc3ccccc3)on2)n1	Apaf-1 act -53 | Rh110 interf act inactive | Apaf-1 act conf inactive
CCOC(=O)N1CCC(N2Cc3cccc(C(=O)Nc4ccccc4OC)c3C2=O)CC1	Apaf-1 act -44.2 | Rh110 interf act inactive | Apaf-1 act conf inactive
NS(=O)(=O)c1cccc(NC(=O)CCS(=O)(=O)c2ccc(Cl)cc2)c1	Apaf-1 act -254 | Rh110 interf act inactive | Apaf-1 act conf inactive
O=c1cccccc1NCc1ccccc1	none
CCC(CO)Oc1cc(NCc2cccc(Cl)c2)c2ncn(C(C)C)c2c1 (stereo not drawn)	none
CC1(C)S/C(=N/N=C/c2ccco2)NC1=O	Apaf-1 act -61.3 | Rh110 interf act inactive | Apaf-1 act conf inactive
CCOC(=O)C1=C(c2ccccc2)NC(N)=NC1c1ccc(OCc2ccc(Cl)cc2)c(OC)c1 (stereo not drawn)	none
Cc1cc(C)n(-c2cc(Cl)cc(Cl)c2)c(=O)c1C#N	Apaf-1 act -403 | Rh110 interf act inactive | Apaf-1 act conf inactive
C=CCNC(=O)c1c(N)n(-c2cccc(S(N)(=O)=O)c2)c2nc3ccccc3nc12	none
c1ccc2c(c1)CC/C2=N/Nc1nc2ccccc2[nH]1	none
O=C(Nc1ccc(N2CCN(C(=O)c3ccccc3F)CC2)cc1)c1cncc(Br)c1	Apaf-1 act -65 | Rh110 interf act inactive | Apaf-1 act conf inactive
CC(C)[C@H](N)C(=O)OCCOCn1cnc2c(=O)[nH]c(N)nc21	none
Cc1ccccc1OCc1n(CC(=O)OC2CC(C)CCC2C(C)C)c2ccccc2[n+]1C (stereo not drawn)	none
Brc1ccc(-c2cn3nc4c(nc3n2)CCCC4)cc1	none
CCOc1cccc2sc(N(CCCN(C)C)C(=O)c3ccc(S(=O)(=O)N4CCc5ccccc5C4)cc3)nc12	none
Cc1[nH]cnc1CSCc1ccc(Cl)cc1	Apaf-1 act -426 | Rh110 interf act inactive | Apaf-1 act conf inactive
CN(C)CCCN(C(=O)c1ccc(S(=O)(=O)N2CCc3ccccc3C2)cc1)c1nc2ccc(F)cc2s1	none
O=C1C=C(N2CCOCC2)c2ccccc2C1=O	none
CN1CCN(c2nc(-c3ccc(C(C)(C)C)cc3)nc3ccccc23)CC1	none
COC(=O)c1cc(S(=O)(=O)NCc2cccc(Br)c2)c[nH]1	Apaf-1 act -53 | Rh110 interf act inactive | Apaf-1 act conf inactive
CCN(Cc1ccncc1)C(=O)c1ccc(Br)o1	Apaf-1 act -613.1 | Rh110 interf act inactive | Apaf-1 act conf inactive
CC(=O)NC1N=C(C)N(c2ccccc2)C1=O (stereo not drawn)	none
CCOC(=O)C1CCCN(c2cc(NCCCO)c([N+](=O)[O-])c3nonc23)C1 (stereo not drawn)	none
COc1cc(OC)c2c(-c3cccc(-c4ccc(CO)cc4)c3)cc(=O)oc2c1	none
CC1=NN(c2ccccc2)C(=O)/C1=C/c1cccc(C)c1	none
CC[C@H](C)Cc1cn([C@@H](CCCN=C(NC(=O)OC(C)(C)C)NC(=O)OC(C)(C)C)C(=O)NCCCCCCCCCCC(=O)N2CCN(C(=O)OC(C)(C)C)CC2)nn1	none
COc1cccc(C(c2c(C)[nH]n(-c3ccccc3)c2=O)c2c(C)[nH]n(-c3ccccc3)c2=O)c1O	none
CCCCCCCCCCCCCCCCn1cc[n+](C)c1	none
Cn1cc([N+](=O)[O-])c(C(=O)NNC(=O)c2ccc([N+](=O)[O-])cc2Cl)n1	Apaf-1 act -160.7 | Rh110 interf act inactive | Apaf-1 act conf inactive
Nc1c(C(=O)NCCN2CCOCC2)c2nc3ccccc3nc2n1CCc1ccccc1F	none
COC(=O)c1ccc(C(=O)Nc2ccc(N)cc2N)cc1	none
CCN(CC)S(=O)(=O)c1ccc(/C=C/C(=O)OCC#N)cc1	Apaf-1 act -82 | Rh110 interf act inactive | Apaf-1 act conf inactive
CCCCN(C)C1=CC2=CC(=C(C#N)C#N)CCC2CC1 (stereo not drawn)	Apaf-1 act -76 | Rh110 interf act -659 | Apaf-1 act conf inactive
C#CCOCCOCCOCCNc1nc(N2CCN(C(=O)CCCCCCCCCCNC(=O)[C@H](CCCCN)n3cc(CCO)nn3)CC2)nc(N2CCN(C(=O)CCCCCCCCCCNC(=O)[C@H](CCCCN)n3cc(CCO)nn3)CC2)n1	none
CCCN[C@H]1CCc2nc(N)sc2C1	none
CC(C)N1CCc2c(sc(NC(=O)c3ccc(S(=O)(=O)N4CCc5ccccc54)cc3)c2C(N)=O)C1	none
CCOc1ccc2[nH]c(=O)c(CN(CC3CCCN3CC)C(=O)NCc3ccccc3)cc2c1 (stereo not drawn)	Apaf-1 act -137 | Rh110 interf act inactive | Apaf-1 act conf inactive
Cc1ccc(S(=O)(=O)/N=C2\C(=O)c3ccccc3C([O-])=C2n2cc[n+](CCC(C)C)c2)cc1	none
CCC[C@@H](CN1CCC[C@H]1CN1C(N)=NC[C@H]1C(C)C)N1C[C@@H](Cc2ccccc2)N(CCCC2CCCC2)C1=N	none
CC(C)c1ccc(NC(=S)Nc2cccc3ccccc23)cc1	none
O=[N+]([O-])c1cccc(OCc2cn3cccnc3n2)c1	Apaf-1 act -66 | Rh110 interf act inactive | Apaf-1 act conf inactive
Cc1cc(-c2ccc(N=Nc3c(S(=O)(=O)O)cc4cc(S(=O)(=O)O)cc(N)c4c3O)c(C)c2)ccc1N=Nc1c(S(=O)(=O)O)cc2cc(S(=O)(=O)O)cc(N)c2c1O	none
O=C1C(=O)c2c(C(=O)c3ccccc3)coc2-c2ccccc21	none
N#CC1=C(N)C(C#N)(C#N)[C@H](c2ccoc2)[C@H]2CN(Cc3ccccc3)CC=C12	none
Cc1ccc(OCCNC(=O)CCNS(=O)(=O)c2ccc(C)cc2)cc1	Apaf-1 act -605 | Rh110 interf act inactive | Apaf-1 act conf inactive
O=C(O)CCCNC(=O)C(c1ccccc1)c1ccccc1	none
Cc1ccc(S(=O)(=O)N(C)C)cc1NC(=S)Nc1cccc2ccccc12	none

Bioassay records: PubChem BioAssay, Sanford-Burnham Center for Chemical Genomics
